High-throughput results from PubChem BioAssay.
M18AAP inhibitor: PfM18AAP inhibitors, malaria aminopeptidase, primary screen, biochemical, QFRET, recombinant enzyme | M18 aspartyl aminopeptidase (Plasmodium falciparum 3D7) | H-Glu-NHMec fluorogenic cleavage | inhibition, % at 7.35 µM | 290,000 compounds, 1.2% hits;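 active = inhibition above the campaign mean inhibition over all tested compounds plus 3 SD, cut at about 28% in these data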
GAA850 FXN act: FXN promoter activators, primary screen, cell-based, luciferase luminescence, HEK293 lucGAA850. HEK293 lucGAA850 FXN promoter luciferase reporter, 24 h; percent of 10 µM SAHA response. activation, % at 6 µM. 360,000 compounds, 0.56% hits. AID 540364, 2011;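 active = activation above the average of all compounds screened plus 3 SD, cutoff fixed separately per campaign, cut at about 7.5% in these data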
Fh CTSL1 inh: Fasciola hepatica cathepsin L1 inhibitors, primary screen, counter-screen for PFM18AAP inhibitor project, biochemical, QFRET, fluorogenic peptide substrate; recombinant F. hepatica cathepsin L1, Z-Leu-Arg-MCA fluorescence; inhibition, % at 5.96 µM; 300,000 compounds, 0.49% hits;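 active = inhibition above the mean of all tested compounds plus 3 SD, set per screening campaign, cut at about 17% in these data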
HDAC3 inhib: HDAC3 deacetylase inhibitors, primary screen, biochemical, fluorescence, cell-free homogeneous; recombinant HDAC3, fluorogenic peptide/trypsin coupled; inhibition, % at 8.3 µM; 320,000 compounds, 0.15% hits; AID 2718, 2010; Histone deacetylase 3 (Homo sapiens), O15379; in the data active = inhibition above about 26%, passing the limit was not always enough; inconclusive = no clear call, values can overlap the other calls
AHR act: AHR activators, primary screen, cell-based, luminescence, luciferase reporter, human; Aryl hydrocarbon receptor (Homo sapiens), P35869; AHR-responsive luciferase reporter cells; activation, % at 5 µM; 320,000 compounds, 2.5% hits; in the data active = activation above about 47%
Target sequence (P35869 whole entry, looked up): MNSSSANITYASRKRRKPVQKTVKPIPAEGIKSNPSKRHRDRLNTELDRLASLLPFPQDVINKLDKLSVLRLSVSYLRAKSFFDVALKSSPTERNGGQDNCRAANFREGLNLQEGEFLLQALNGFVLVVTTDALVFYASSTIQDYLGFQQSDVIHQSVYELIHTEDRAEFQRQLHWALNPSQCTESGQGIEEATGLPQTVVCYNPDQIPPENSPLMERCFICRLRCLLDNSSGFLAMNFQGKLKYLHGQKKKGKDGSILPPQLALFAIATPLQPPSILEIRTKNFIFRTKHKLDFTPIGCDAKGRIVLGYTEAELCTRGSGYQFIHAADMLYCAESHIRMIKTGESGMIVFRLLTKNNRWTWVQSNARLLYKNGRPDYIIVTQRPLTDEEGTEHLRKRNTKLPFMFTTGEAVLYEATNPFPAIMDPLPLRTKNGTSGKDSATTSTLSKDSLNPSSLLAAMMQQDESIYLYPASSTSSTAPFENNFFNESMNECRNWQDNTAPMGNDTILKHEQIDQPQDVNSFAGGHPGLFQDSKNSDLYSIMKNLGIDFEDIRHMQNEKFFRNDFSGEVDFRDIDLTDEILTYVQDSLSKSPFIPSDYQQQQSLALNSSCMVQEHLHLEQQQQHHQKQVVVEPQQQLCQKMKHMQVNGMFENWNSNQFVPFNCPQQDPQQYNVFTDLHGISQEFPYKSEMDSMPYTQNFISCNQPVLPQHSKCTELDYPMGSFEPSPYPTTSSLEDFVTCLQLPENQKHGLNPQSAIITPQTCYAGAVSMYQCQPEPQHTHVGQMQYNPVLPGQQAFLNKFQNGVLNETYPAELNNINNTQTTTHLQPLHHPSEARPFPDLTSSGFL
SENP1 FRET inh: human SENP1 catalytic domain inhibitors, primary screen, biochemical, FRET, uHTS; Sentrin-specific protease 1 (Homo sapiens), Q9P0U3; recombinant SENP1 catalytic domain, CyPet-SUMO1-YPet FRET cleavage; inhibition, % at 10 µM; 360,000 compounds, 0.21% hits;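 active = inhibition at least 30% at 10 µM, raw YFP signal under a set limit, fluorescence ratio 0.5 to 1.5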
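material = recombinant human SENP1 catalytic domain, His6-tagged | quantity = 20 pM enzyme | reagent = 25 nM SUMO1 FRET substrate | compound dosing = 10 µM single point, 0.5% DMSO | timing = 50 min enzyme reaction, room temperature, light-protected | detection = FRET, CFP and YFP emission | control set = no-enzyme low, enzyme-DMSO high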
Each line names hits and unclear results; the compound was inactive in the other large screens. Only some compounds are listed: those with a hit (about 4.2% of all), similar ones and a draw of the others.

CCN(CC)CC(O)c1ccc2ccc3ccc(O)cc3c2c1 (stereo unspecified)	none (no result: M18AAP inhibitor, Fh CTSL1 inh, HDAC3 inhib, AHR act)
CC(=O)NC1=C(NC2CCS(=O)(=O)C2)C(=O)c2ccccc2C1=O (stereo unspecified)	none
COc1c(F)cccc1C1=CC(=O)C[C@H](c2ccc(F)cc2)C1	none (no result: M18AAP inhibitor, Fh CTSL1 inh, HDAC3 inhib, AHR act)
CCCCNc1c(-c2cccc(-c3cc(C(C)=O)cs3)c2)nc2cc(C)ccn12	AHR act 55 (no result: M18AAP inhibitor)
Cc1ccc2nc(-c3ccc(SCC(=O)O)nc3)[nH]c2c1	none
O=C1[C@H]2[C@@H](c3ccc(F)cc3)N3C(=O)N(c4cccc(Br)c4)C(=O)[C@@]3(Cc3ccccc3)[C@H]2C(=O)N1C1CCCCC1	none (no result: M18AAP inhibitor)
CC(C)CCn1c(=O)c2ccccc2n2c(=S)[nH]nc12	M18AAP inhibitor 29
O=C(Cn1cnc2ccccc2c1=O)NCc1ccc2c(c1)OCO2	none
Cc1cc(NS(C)(=O)=O)c(=O)n(Cc2c(F)cccc2Cl)c1	none
O=[N+]([O-])c1ccc(N2CCN(c3ccccc3Cl)CC2)cn1	M18AAP inhibitor 31.8, Fh CTSL1 inh 20.7
COc1ccc(C(=O)n2cc(C(=O)c3cc(C)ccc3O)cn2)cc1OC	HDAC3 inhib 53
COC(=O)[C@@]12CCCCN1[C@H](c1ccc(-c3cccc(Cl)c3)c(OC)c1)[C@@H]1C(=O)N(C)C(=O)[C@@H]12	HDAC3 inhib 33 (no result: M18AAP inhibitor)
Cc1cccc(C)c1NC(=O)C(C1CC1)n1c(=O)c(-c2cc3ccccc3[nH]2)nc2ccccc21 (stereo unspecified)	none (no result: M18AAP inhibitor, GAA850 FXN act, Fh CTSL1 inh, HDAC3 inhib, AHR act)
CCOC(=O)c1ccc(N2CSC3=C(C#N)C(c4ccc(OC)cc4OC)CC(=O)N3C2)cc1 (stereo unspecified)	HDAC3 inhib inconclusive
CC(=O)c1sc(N/N=C\c2ccc(Br)cc2)nc1C	none
COc1cc(NC(=O)c2cc(C(C)C)on2)c(OC)cc1Cl	AHR act 74
CC(C)(C)OC(=O)C[C@H]1C/C=C\C[C@H](CC(=O)NCCO)C(=O)N2CCC[C@@H]2COC1=O	none (no result: M18AAP inhibitor, Fh CTSL1 inh)
Cc1ccccc1OCCSc1nnc(-c2cccnc2)n1N	AHR act 54
CCNc1nc(C)nc2c1oc1ccccc12	none
COc1ccc(CNCc2ccc(OC)c3ccccc23)cc1	none
COC(=O)CN1C(=O)S/C(=C/c2cc(C)n(C)c2C)C1=O	GAA850 FXN act 8.8
Cc1nc(NCCc2ccccc2F)c(C#N)c(C)c1[N+](=O)[O-]	AHR act 51.5
N#C/C(=C/c1ccc([N+](=O)[O-])cc1)C(=O)Nc1ccccc1O	AHR act 68
O=C(CSc1nc2[nH]ncc2c(=O)n1-c1ccccc1)N1CCCCCC1	M18AAP inhibitor 34 (no result: GAA850 FXN act, SENP1 FRET inh)
Cc1ccc2[nH]c3nc(NN)nnc3c2c1	M18AAP inhibitor 31 (no result: Fh CTSL1 inh, AHR act)
Cc1csc(=NC(=O)c2ccccc2)n1Cc1ccco1	none
O=C(COc1ccc(F)cc1)NCC1(N2CCCCC2)CCCCC1	none (no result: M18AAP inhibitor, Fh CTSL1 inh, HDAC3 inhib, AHR act)
O=C(NC(c1cccnc1)C(F)(F)F)c1cc(COc2ccc3c(c2)CCCC3)on1 (stereo unspecified)	none
COc1ccc(/C=N/NC(=O)c2nc(-c3ccccc3)cc(-c3ccccc3)n2)cc1O	AHR act 52.1
CN1CCN(c2ccc(Cl)cc2NC(=O)c2nn(-c3ccccc3)c(=O)c3ccccc23)CC1	none (no result: Fh CTSL1 inh, HDAC3 inhib, AHR act)
CCN(C(=O)COC(=O)c1cc2ccccc2cc1OC)c1c(N)n(Cc2ccccc2)c(=O)[nH]c1=O	none (no result: M18AAP inhibitor, Fh CTSL1 inh, HDAC3 inhib, AHR act)
Nc1c(Cl)cc(C2=NCCn3nc4ccccc4c32)cc1Cl	none (no result: M18AAP inhibitor)
Cc1ccnc(N2C(=O)c3cccc4c([N+](=O)[O-])ccc(c34)C2=O)c1	none
Cc1ccccc1C(=O)NC(CC(C)C)C(=O)OCc1cc(=O)n2cc(Br)ccc2n1 (stereo unspecified)	Fh CTSL1 inh 27.5
O=C(O)c1cc([N+](=O)[O-])ccc1Nc1ccccc1	none
COc1ccc(C(=O)C(OC(=O)CNC(=O)c2ccco2)c2ccccc2)cc1 (stereo unspecified)	Fh CTSL1 inh 33
O=C(CCl)N1N=C(c2ccco2)CC1c1cccs1 (stereo unspecified)	Fh CTSL1 inh 26
C/C(=N\Nc1nc2ccccc2s1)c1cccs1	AHR act 58
c1ccc(-c2ccccc2-c2nc(-c3cccnc3)no2)cc1	none
CCc1cccc(NS(=O)(=O)c2c(C)nc3scc(C)n3c2=O)c1	none
CN(Cc1cc([N+](=O)[O-])ccc1Cl)C(=O)C[n+]1ccccc1	none
O=C(N/N=C/c1oc(O)c2ccccc12)c1ccccc1O	none
Cn1c(=O)n(C)c2cc(CNC(=O)[C@H]3O[C@@H](n4ccc(=O)[nH]c4=O)[C@H](O)[C@@H]3O)ccc21	none (no result: M18AAP inhibitor, GAA850 FXN act, Fh CTSL1 inh, HDAC3 inhib, AHR act)
O=[N+]([O-])c1nn(-c2ccc3c(c2)OCCO3)n(O)c1=NCc1ccc(F)cc1	none
COc1ccc(C(C)(O)c2nc(-c3ccc4ccccc4c3)cs2)cc1 (stereo unspecified)	none (no result: M18AAP inhibitor, Fh CTSL1 inh, HDAC3 inhib, AHR act)
COc1ccccc1NC(=O)COC(=O)c1ccc([N+](=O)[O-])s1	Fh CTSL1 inh 22
Cc1c(Cl)cccc1NC(=O)CCN1C(=O)NC(C)(C)C1=O	none (no result: M18AAP inhibitor, Fh CTSL1 inh, HDAC3 inhib, AHR act)
CCCOc1ccccc1N/C(N)=N/c1nc(C)cc(C)n1	AHR act 56
COc1ccc(Oc2cccc(Cl)c2CNC(=O)CCC(=O)O)cc1	none
COc1ccc(-c2nc(-c3ccccc3)c(-c3cc([N+](=O)[O-])ccc3C)[nH]2)cc1OC	none
CCC(CC)c1nnc(NC(=O)COc2ccc3c(c2)OCO3)s1	M18AAP inhibitor 29.6
C=CCC[C@@H](Cc1ccc(F)cc1)C(=O)OC[C@@H]1CCCN1C(=O)[C@@H](CC=C)CC(=O)N(CCO)Cc1ccccc1	HDAC3 inhib 28 (no result: M18AAP inhibitor, Fh CTSL1 inh)
Cc1ccc2c(c1)-c1cc(C)nn1C(c1ccc3c(c1)OCO3)N2 (stereo unspecified)	AHR act 94
Cc1nc(Nc2ccc(Cl)cc2)c(C#N)c(=O)[nH]1	AHR act 71
CCc1nnc(N/N=C\c2ccc(OC(C)=O)c(OC)c2)n1N	none
O=C(N/N=C/c1cccnc1)c1cccc(S(=O)(=O)Nc2cccc(Cl)c2)c1	none
O=C(NNS(=O)(=O)c1ccc([N+](=O)[O-])cc1)C(=O)Nc1cccc(C(=O)O)c1	M18AAP inhibitor 31.0
Cc1cc(/C=C(\C#N)C(=O)Nc2ccccc2F)c(C)[nH]1	AHR act 66.1
CC(C)OC(=O)c1cccnc1N1CCN(c2cccc(Cl)c2)CC1	none
Cc1noc(/C=C/Nc2ccc(F)cc2F)c1[N+](=O)[O-]	AHR act 64.0
Cn1c(=O)cc2c3c(c(N4CCCCC4)ccc31)C(=O)c1ccccc1-2	SENP1 FRET inh 33
CCN(c1ccccc1)S(=O)(=O)c1cc(C(=O)NCC(c2ccc(OC)cc2)N(C)C)ccc1C (stereo unspecified)	none (no result: M18AAP inhibitor, Fh CTSL1 inh, HDAC3 inhib, AHR act)
CCOc1ncccc1C(=O)Nc1ccc(F)cc1	none
Cc1cc(NC(=O)c2ccc(F)cc2)n(CCOC(=O)c2ccc(F)cc2)n1	AHR act 50
Cc1c(NC(=O)c2cc(C3CC3)on2)c(=O)n(-c2ccccc2)n1C	Fh CTSL1 inh 42.0
COc1ccc(NS(=O)(=O)c2cc(C(=O)N3CCCCCC3)ccc2C)cc1	none (no result: M18AAP inhibitor, Fh CTSL1 inh)
